In ChEMBL document CHEMBL4261610, “Structure-activity relationships of pyrazole-4-carbodithioates as antibacterials against methicillin-resistant Staphylococcus aureus” (Bioorg Med Chem Lett, 2018):
≈ marks a conversion by molar mass, not a printed value. Calls of active or inactive are those of the source. The rule behind the calls is not given here.

Tests used:
Quadruplex DNA [1] = assay: Binding affinity to ER03 quadruplex DNA (unknown origin) at DNA to compound ratio of 1:2.5 to 1:10 after 20 mins by ESI-MS analysis; format: nucleic-acid assay
DNA = assay: Binding affinity to ER04 single stranded DNA (unknown origin) at DNA to compound ratio of 1:2.5 to 1:10 after 20 mins by ESI-MS analysis; format: nucleic-acid assay
dsDNA [2] = assay: Binding affinity to D2 double stranded DNA (unknown origin) at DNA to compound ratio of 1:2.5 to 1:10 after 20 mins by ESI-MS analysis; format: nucleic-acid assay
[3] = Binding affinity to RNA oligonucleotide (unknown origin)
Summary of the method: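 RNA oligonucleotides were incubated with compound, and adduct formation was examined by ESI mass spectrometry.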

dsDNA [4] = assay: Binding affinity to Rt1 double stranded DNA (unknown origin) at DNA to compound ratio of 1:2.5 to 1:10 after 20 mins by ESI-MS analysis; format: nucleic-acid assay
[5] = Inhibition of RNA transcription in cell-free system; format: functional
dsDNA [6] = assay: Binding affinity to Dst double stranded DNA (unknown origin) at DNA to compound ratio of 1:2.5 to 1:10 after 20 mins by ESI-MS analysis; format: nucleic-acid assay
[7] = Inhibition of DNA replication in cell-free system at >160 uM using 5'-flap-primed M13 ssDNA template/dNTP pretreated for 5 mins followed by DNA addition and measured after 20 mins by helicase-independent polymerase3 primer extension-strand displacement rolling circle assay; format: functional
Summary of the method: (§1)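 The cell-free bacterial replication system holds all enzymes, ancillary proteins, nucleotide precursors and DNA template needed to duplicate circular bacterial DNA. Covalent reaction with any component would read out as loss of replication.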

[8] = Selectivity index, ratio of IC50 for human HKC8 cells to MIC for methicillin-resistant Staphylococcus aureus MW2; format: toxicity; settings: read-out: Selectivity Index
Summary of the method: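 Ratio of the cytotoxic IC50 in human HKC-8 kidney cells to the MIC against MRSA MW2. Both values are in μg/mL and were measured in this work.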

[9] = Cytotoxicity against human HKC8 cells after 24 hrs by WST1 assay; format: cell-based; settings: HKC8, 24 h
Summary of the method: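 Human HKC-8 cells were exposed to compound, and cytotoxicity was reported as IC₅₀ in μg/mL.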

Staphylococcus aureus [10] = assay: Antibacterial activity against methicillin-resistant Staphylococcus aureus MW2 after 24 hrs by two-fold broth microdilution method; format: functional; settings: MW2, 24 h
Summary of the method: (§2)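 Read-out is the minimum inhibitory concentration against MRSA strain MW2, expressed in μg/mL.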

Staphylococcus aureus [11] = assay: Antibacterial activity against methicillin-resistant Staphylococcus aureus MW2; format: functional; summary of the method: as §2
Quadruplex DNA [12] = assay: Binding affinity to G5 quadruplex DNA (unknown origin) at DNA to compound ratio of 1:2.5 to 1:10 after 20 mins by ESI-MS analysis; format: nucleic-acid assay
[13] = Inhibition of DNA replication in cell-free system at <640 uM using 5'-flap-dsDNA template/dNTP after 20 mins by helicase-dependent leading strand rolling circle replication assay; format: functional; summary of the method: as §1

SMILES	selectivity ratio [8]	IC50 [9]	MIC (Staphylococcus aureus [10])	further results
CCCSC(=S)c1c(C)nn(-c2ccccc2)c1O	1	4 µg/mL (≈ 13.7 µM)	4 µg/mL (≈ 13.7 µM)	Activity (Quadruplex DNA [1]): inactive; Activity (DNA): inactive; Activity (dsDNA [2]): inactive; Activity [3]: inactive; Activity (dsDNA [4]): inactive; inhibition [5]: inactive; Activity (dsDNA [6]): inactive; inhibition [7]: Active; MIC (Staphylococcus aureus [11]): 4 µg/mL (≈ 13.7 µM); Activity (Quadruplex DNA [12]): inactive; inhibition [13]: inactive
CCCSC(=S)c1c(-c2ccc(Br)cc2)nn(-c2ccccc2)c1O	–	–	0.5 µg/mL (≈ 1.15 µM)	–
Cc1nn(-c2ccccc2)c(O)c1C(=S)Sc1cccnc1	–	–	16 to 32 µg/mL (≈ 48.9 to 97.7 µM)	–
CCCNC(=S)c1c(C)nn(-c2ccccc2)c1O	–	–	> 64 µg/mL	–
CCCSC(=S)c1c(-c2ccc(C#N)cc2)nn(-c2ccccc2)c1O	–	–	2 µg/mL (≈ 5.27 µM)	–
CCCSC(=S)c1c(-c2ccccc2)nn(-c2ccccc2)c1O	16	32 µg/mL (≈ 90.3 µM)	2 µg/mL (≈ 5.64 µM)	–
Cc1nn(-c2ccccc2)c(O)c1C(=S)SCc1ccccc1	8 to 16	32 µg/mL (≈ 94 µM)	2 to 4 µg/mL (≈ 5.87 to 11.7 µM)	–
CCCSC(=S)c1c(C)nn(-c2ccc(C)cc2)c1O	–	–	4 µg/mL (≈ 13.1 µM)	–
C=CCSC(=S)c1c(C)nn(-c2ccccc2)c1O	2 to 4	16 to 32 µg/mL (≈ 55.1 to 110 µM)	4 to 8 µg/mL (≈ 13.8 to 27.5 µM)	–
CCCSC(=S)c1c(-c2ccc(C(F)(F)F)cc2)nn(-c2ccccc2)c1O	–	–	32 to 64 µg/mL (≈ 75.7 to 151 µM)	–
CCSC(=S)c1c(C)nn(-c2ccccc2)c1O	1	8 µg/mL (≈ 28.7 µM)	8 µg/mL (≈ 28.7 µM)	–
CCCSC(=S)c1c(-c2ccc(Cl)cc2)nn(-c2ccccc2)c1O	4 to 8	4 µg/mL (≈ 10.3 µM)	0.5 to 1 µg/mL (≈ 1.29 to 2.57 µM)	–
CCCSC(=S)c1c(-c2ccc(OC)cc2)nn(-c2ccccc2)c1O	4	8 µg/mL (≈ 20.8 µM)	2 µg/mL (≈ 5.2 µM)	–
CCCSC(=S)c1c(-c2ccc(F)cc2)nn(-c2ccccc2)c1O	4	4 µg/mL (≈ 10.7 µM)	1 µg/mL (≈ 2.68 µM)	–
CCCOC(=O)c1c(C)nn(-c2ccccc2)c1O	–	–	> 64 µg/mL	–
CSC(SC)=C1C(=O)N(c2ccccc2)N=C1C	–	–	> 64 µg/mL	–
CCCSC(=S)c1c(C)nn(-c2ccc(Cl)cc2)c1O	–	–	2 to 4 µg/mL (≈ 6.12 to 12.2 µM)	–
CCCSC(=S)c1c(C)nn(-c2ccc(Br)cc2)c1O	–	–	1 to 2 µg/mL (≈ 2.69 to 5.39 µM)	–
CCCCSC(=S)c1c(C)nn(-c2ccccc2)c1O	1 to 2	4 µg/mL (≈ 13.1 µM)	2 to 4 µg/mL (≈ 6.53 to 13.1 µM)	–
CCCSC(=S)c1c(C)nn(-c2ccc([N+](=O)[O-])cc2)c1O	1	0.5 to 1 µg/mL (≈ 1.48 to 2.96 µM)	0.5 to 1 µg/mL (≈ 1.48 to 2.96 µM)	–
CCCSC(=S)c1c(C)nn(-c2ccc(C#N)cc2)c1O	–	–	2 µg/mL (≈ 6.3 µM)	–
CSC(=S)c1c(C)nn(-c2ccccc2)c1O	1	16 µg/mL (≈ 60.5 µM)	16 µg/mL (≈ 60.5 µM)	–
CCCSC(=S)c1c(C)nn(-c2ccc(F)cc2)c1O	–	–	2 to 4 µg/mL (≈ 6.44 to 12.9 µM)	–
CCCSC(=S)c1c(-c2ccc([N+](=O)[O-])cc2)nn(-c2ccccc2)c1O	0.5	0.5 µg/mL (≈ 1.25 µM)	1 µg/mL (≈ 2.5 µM)	–
CCCSC(=S)c1c(C)nn(-c2ccc(OC)cc2)c1O	–	–	8 µg/mL (≈ 24.8 µM)	–
CCCNC(=O)c1c(C)nn(-c2ccccc2)c1O	–	–	> 64 µg/mL	–
CCCSC(=S)c1c(-c2ccc(C)cc2)nn(-c2ccccc2)c1O	4 to 8	8 µg/mL (≈ 21.7 µM)	1 to 2 µg/mL (≈ 2.71 to 5.43 µM)	–
